Activity calls are given as the source filed them. The calls are words filed in the database; no cut-off is given here. Square brackets hold non-standard residues; d marks the D form. Peptide text beside a SMILES is read from it. ξ: configuration not given here. Oic(3aξ,7aξ) = O=C(O)[C@@H]1CC2CCCCC2N1; Tic = O=C(O)[C@@H]1Cc2ccccc2CN1; Aun = NCCCCCCCCCCC(=O)O
Columns and labels:
[1] = target: T1, B2 bradykinin receptor (Homo sapiens) (UniProt P30411); assay: Binding affinity towards human cloned B2 receptor was determined using [3H]BK as radioligand; Inactive
T1 sequence (whole entry): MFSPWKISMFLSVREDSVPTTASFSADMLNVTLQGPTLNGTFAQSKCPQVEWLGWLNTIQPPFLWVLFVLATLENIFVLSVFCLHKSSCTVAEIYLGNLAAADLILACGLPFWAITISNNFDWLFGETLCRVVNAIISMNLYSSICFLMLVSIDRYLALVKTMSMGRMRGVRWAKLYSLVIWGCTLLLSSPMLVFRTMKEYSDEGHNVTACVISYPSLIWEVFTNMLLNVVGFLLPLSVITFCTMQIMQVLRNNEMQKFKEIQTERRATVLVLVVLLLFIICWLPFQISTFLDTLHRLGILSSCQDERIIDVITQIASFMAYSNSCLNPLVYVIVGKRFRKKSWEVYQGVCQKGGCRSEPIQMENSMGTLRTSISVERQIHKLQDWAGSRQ

Rattus norvegicus = organism: Rattus norvegicus; assay: Compound was tested for antagonist activity on rat ileum longitudinal smooth muscle; format: functional; conditions: read-out: pA2 (converted)
[2] = target: T2, B1 bradykinin receptor (Homo sapiens) (UniProt P46663); assay: Binding affinity towards human cloned B1 receptor was determined using [3H][des-Arg10-Leu9]-kallidin as radioligand; No significant affinity at 10E-5 M
T2 sequence (whole entry): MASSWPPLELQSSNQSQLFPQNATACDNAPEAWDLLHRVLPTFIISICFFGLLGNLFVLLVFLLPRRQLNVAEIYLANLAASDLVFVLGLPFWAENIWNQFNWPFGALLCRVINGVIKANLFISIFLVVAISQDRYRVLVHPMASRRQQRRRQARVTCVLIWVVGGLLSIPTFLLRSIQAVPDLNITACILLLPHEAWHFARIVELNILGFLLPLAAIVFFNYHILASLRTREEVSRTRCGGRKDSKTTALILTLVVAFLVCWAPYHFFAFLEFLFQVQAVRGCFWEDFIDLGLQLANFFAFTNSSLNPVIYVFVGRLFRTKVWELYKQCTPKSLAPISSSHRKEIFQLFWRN

[3] = target: T2, B1 bradykinin receptor (Homo sapiens); assay: Binding affinity towards human cloned B1 receptor was determined using [3H][des-Arg10-Leu9]-kallidin as radioligand; No significant affinity at 10 uM
B2 bradykinin receptor = target: T3, B2 bradykinin receptor (Homo sapiens, UniProt P30411); assay: Binding affinity towards human cloned B2 receptor was determined using [3H]BK as radioligand
T3 sequence (P30411 whole entry): T1 sequence (whole entry)

B1 bradykinin receptor = target: T4, B1 bradykinin receptor (Homo sapiens, UniProt P46663); assay: Binding affinity towards human cloned B1 receptor was determined using [3H][des-Arg10-Leu9]-kallidin as radioligand
T4 sequence (P46663 whole entry): T2 sequence (whole entry)

Homo sapiens = organism: Homo sapiens; assay: Competitive inhibition of the contraction of the human umbilical vein induced by the potent B1 receptor agonist [des-Arg10]-kallidin; format: functional; conditions: read-out: pA2 (converted)
Summary of the method: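 Human umbilical vein rings (3-4 mm) incubated overnight at 37 °C in Krebs (B1 induction), then set in organ baths at 37 °C, 95% O2/5% CO2, stretched to 1 g. Antagonist or vehicle 15 min before [des-Arg10]-kallidin concentration-response curve (one per ring), expressed as % of 1 µM U46619 maximal contraction.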

Row | NA [1] | NS [3] | SMILES | further results
1 | inactive | – | C[C@@H](O)[C@H](NC(=O)CN1CN(CCc2ccccc2)C2(CCN(C(=O)[C@H](CCCN=C(N)N)NC(=O)[C@@H](N)CCCCN)CC2)C1=O)C(=O)N[C@@H]1CSc2ccccc2N(CC(=O)O)C1=O | –
2 | – | – | NC(N)=NCCC[C@H](NC(=O)[C@@H](N)CCCN=C(N)N)C(=O)NCCCCCCCCCCC(=O)N[C@@H](CO)C(=O)N1Cc2ccccc2C[C@H]1C(=O)N1C2CCCCC2C[C@H]1C(=O)O (stereo partly specified) (H-RR[Aun]S[Tic][Oic(3aξ,7aξ)]-OH) | Kb (Rattus norvegicus): 79.4 nM
3 | inactive | – | NCCCC[C@H](N)C(=O)N[C@@H](CCCN=C(N)N)C(=O)N1CCC2(CC1)CN(CC(=O)N[C@@H]1CSc3ccccc3N(CC(=O)O)C1=O)C(=O)N2CCc1ccccc1 | –
4 | inactive | – | NCCCC[C@H](N)C(=O)N[C@@H](CCCN=C(N)N)C(=O)N1CCC2(CC1)C(=O)N(CC(=O)N[C@@H](CO)C(=O)N[C@@H]1CSc3ccccc3N(CC(=O)O)C1=O)CN2c1ccccc1 | NS [2]: inactive
5 | inactive | inactive | C[C@H](NC(=O)[C@@H](N)CCCCN)C(=O)N1CCC2(CC1)C(=O)N(CC(=O)N[C@@H](CO)C(=O)N[C@@H]1CSc3ccccc3N(CC(=O)O)C1=O)CN2CCc1ccccc1 | –
6 | inactive | inactive | N=C(N)NCCCCC(=O)NC(CCCNC(=N)N)C(=O)N1CCC2(CC1)C(=O)N(CC(=O)NC(CO)C(=O)N[C@@H]1CSc3ccccc3N(CC(=O)O)C1=O)CN2CCc1ccccc1 (stereo partly specified) | –
7 | inactive | inactive | N=C(N)NCCCC(NC(=O)C1CCNCC1)C(=O)N1CCC2(CC1)C(=O)N(CC(=O)NC(CO)C(=O)N[C@@H]1CSc3ccccc3N(CC(=O)O)C1=O)CN2CCc1ccccc1 (stereo partly specified) | –
8 | inactive | inactive | NCc1ccc(C(=O)NC(CCCN=C(N)N)C(=O)N2CCC3(CC2)C(=O)N(CC(=O)NC(CO)C(=O)N[C@@H]2CSc4ccccc4N(CC(=O)O)C2=O)CN3CCc2ccccc2)cc1 (stereo partly specified) | –
9 | inactive | – | NCCCC[C@H](N)C(=O)N[C@@H](CCCN=C(N)N)C(=O)N1CCC2(CC1)C(=O)N(CC(=O)N[C@@H](CO)C(=O)N[C@@H]1CSc3ccccc3N(CC(=O)O)C1=O)CN2CCC1Cc2ccccc2C1 | NS [2]: inactive
10 | inactive | – | C[C@H](NC(=O)CN1CN(CCc2ccccc2)C2(CCN(C(=O)[C@H](CCCN=C(N)N)NC(=O)[C@@H](N)CCCCN)CC2)C1=O)C(=O)N[C@@H]1CSc2ccccc2N(CC(=O)O)C1=O | –
11 | inactive | inactive | C[C@H](N)C(=O)N[C@@H](CCCN=C(N)N)C(=O)N1CCC2(CC1)C(=O)N(CC(=O)N[C@@H](CO)C(=O)N[C@@H]1CSc3ccccc3N(CC(=O)O)C1=O)CN2CCc1ccccc1 | –
12 | – | – | NCCCC[C@H](N)C(=O)N[C@@H](CCCN=C(N)N)C(=O)N1CCC2(CC1)C(=O)N(CC(=O)N[C@@H](CO)C(=O)N[C@@H]1CSc3ccccc3N(CC(=O)O)C1=O)CN2CCc1ccccc1 | Ki (B2 bradykinin receptor): 11900 nM; Ki (B1 bradykinin receptor): 24.1 nM; Kb (Homo sapiens): 794 nM

Reference: ChEMBL document CHEMBL1133747, “A rational approach to the design and synthesis of a new bradykinin B(1) receptor antagonist” (J Med Chem, 2000)
